This is an account of results in PMC8859974 (Journal of medicinal chemistry, 2019).

In data set [1] the target is T1, PA-CMG2 interaction (Homo sapiens, UniProt P58335, C175A/R40C).
T1 sequence (P58335 40-217 R40C/C175A): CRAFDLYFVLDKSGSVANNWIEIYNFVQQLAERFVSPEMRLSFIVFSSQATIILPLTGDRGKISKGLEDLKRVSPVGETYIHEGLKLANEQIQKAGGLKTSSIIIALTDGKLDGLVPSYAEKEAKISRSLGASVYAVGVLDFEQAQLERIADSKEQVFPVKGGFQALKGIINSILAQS
As to conditions: cited from earlier work.

The subject of data set [2] is bFGF-induced angiogenesis. To be noted: oral or intraperitoneal administration; cited from earlier work.
Data set [3] deals with T1, PA-CMG2 interaction. Briefly: CMG2-PA FRET assay. It counts as binding. To be noted: for inhibitory effect on CMG2-PA interaction (in words): FRET assay. Summed up:
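After AF546 dispensing, 32 nM PA-AF488 solution was added and the mix incubated 4 h. Excitation 485 nm; emission 535 and 595 nm. Artifact-filtered Em595/Em535 FRET ratio was converted to % inhibition against an interaction control (100%) and an EDTA no-interaction control (0%).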

The test system of a further data set is EA.hy926 cells. Briefly: CellASIC microfluidic chemotactic endothelial cell migration. It counts as cell-based. To be noted: Homo sapiens, EA.hy 926, 12 h, read-out: Best fit IC50, chemotactic endothelial cell migration.
Data set [4] is classed as in vivo, mice.

As for `O=C(OC[C@H]1O[C@@H](OC(=O)c2cc(O)c(O)c(O)c2)[C@H](OC(=O)c2cc(O)c(O)c(O)c2)[C@@H](OC(=O)c2cc(O)c(O)c(O)c2)[C@@H]1OC(=O)c1cc(O)c(O)c(O)c1)c1cc(O)c(O)c(O)c1` [compound 1, 1,2,3,4,6-penta-O-galloyl-ß-D-glucopyranose], the “IC50 of binding to CMG2” value on PA-CMG2 interaction [1] is on record as “submicromolar”. The “angiogenesis in the mouse corneal micropocket assay” value in data set [2] is “inhibits angiogenesis”.

Regarding `O=C(OC[C@H]1O[C@@H](OC(=O)c2cc(O)c(O)c(O)c2)[C@@H](OC(=O)c2cc(O)c(O)c(O)c2)[C@@H](OC(=O)c2cc(O)c(O)c(O)c2)[C@@H]1OC(=O)c1cc(O)c(O)c(O)c1)c1cc(O)c(O)c(O)c1` [compound 8, 1,2,3,4,6-penta-O-galloyl-β-D-mannopyranose], the “affinity for CMG2 relative to the glucose prototype PGG” value at PA-CMG2 interaction [3] (FRET based binding assay) is recorded as “up to 10 x”. In addition, the IC50 in the data set with EA.hy926 cells was 0.365 ± 0.129 µM. Moreover, the weight loss result in data set [4] (10 mg/kg intraperitoneally, compared to vehicle-treated control animals) was “no significant weight loss”. Besides, the “signs of toxicity (weight loss, hunched posture, behavioral abnormalities)” value in data set [4] (treated mice) is on record as “no obvious signs of toxicity”.

`O=C(O[C@@H]1OC[C@@H](OC(=O)c2cc(O)c(O)c(O)c2)[C@@H](OC(=O)c2cc(O)c(O)c(O)c2)[C@H]1OC(=O)c1cc(O)c(O)c(O)c1)c1cc(O)c(O)c(O)c1` [compound 10]: on PA-CMG2 interaction [3], the “inhibitory effect on CMG2-PA interaction (in words)” value (“inhibitory effect” for short) was “no inhibitory effect”.

Turning to `O=C(OC[C@@H](OC(=O)c1ccc(O)c(O)c1O)[C@@H]1O[C@H](OC(=O)c2ccc(O)c(O)c2O)[C@H](OC(=O)c2ccc(O)c(O)c2O)[C@H]1OC(=O)c1ccc(O)c(O)c1O)c1ccc(O)c(O)c1O` [compound 15, α-D-Galactofuranose pentakis(2,3,4-trihydroxybenzoate)], the IC50 at PA-CMG2 interaction [3] is > 10 µM.

Regarding `O=C(O[C@H]1OC[C@@H](OC(=O)c2ccc(O)c(O)c2O)[C@@H](OC(=O)c2ccc(O)c(O)c2O)[C@H]1OC(=O)c1ccc(O)c(O)c1O)c1ccc(O)c(O)c1O` [compound 22, α-D-Ribopiranose tetrakis(2,3,4-trihydroxybenzoate)], on PA-CMG2 interaction [3], the “inhibitory effect” value is listed as “no inhibitory effect”.

Regarding `O=C(O[C@@H]1OC[C@@H](OC(=O)c2ccc(O)c(O)c2O)[C@@H](OC(=O)c2ccc(O)c(O)c2O)[C@H]1OC(=O)c1ccc(O)c(O)c1O)c1ccc(O)c(O)c1O` [compound 23, β-D-Ribopiranose tetrakis(2,3,4-trihydroxybenzoate)], the “inhibitory effect” value at PA-CMG2 interaction [3] is on record as “no inhibitory effect”.

Consider `O=C(OC[C@H]1O[C@H](O[C@H]2[C@H](OC(=O)c3cc(O)c(O)c(O)c3)[C@@H](OC(=O)c3cc(O)c(O)c(O)c3)[C@H](OC(=O)c3cc(O)c(O)c(O)c3)O[C@@H]2COC(=O)c2cc(O)c(O)c(O)c2)[C@H](OC(=O)c2cc(O)c(O)c(O)c2)[C@@H](OC(=O)c2cc(O)c(O)c(O)c2)[C@@H]1OC(=O)c1cc(O)c(O)c(O)c1)c1cc(O)c(O)c(O)c1` [compound 25, β-D-Maltose octakis(3,4,5-trihydroxybenzoate)], for which the “inhibitory effect” value against PA-CMG2 interaction [3] is “did not inhibit CMG2-PA interaction”.

For `O=C(OC[C@H]1O[C@H](O[C@H]2O[C@H](COC(=O)c3cc(O)c(O)c(O)c3)[C@@H](OC(=O)c3cc(O)c(O)c(O)c3)[C@H](OC(=O)c3cc(O)c(O)c(O)c3)[C@H]2OC(=O)c2cc(O)c(O)c(O)c2)[C@@H](OC(=O)c2cc(O)c(O)c(O)c2)[C@@H](OC(=O)c2cc(O)c(O)c(O)c2)[C@@H]1OC(=O)c1cc(O)c(O)c(O)c1)c1cc(O)c(O)c(O)c1` [compound 27, α,α-D-Trehalose octakis(3,4,5-trihydroxybenzoate)], the “inhibitory effect” value at PA-CMG2 interaction [3] is reported as “did not inhibit CMG2-PA interaction”.

For `O=C(OC[C@H]1O[C@H](O[C@H]2O[C@H](COC(=O)c3ccc(O)c(O)c3O)[C@@H](OC(=O)c3ccc(O)c(O)c3O)[C@H](OC(=O)c3ccc(O)c(O)c3O)[C@H]2OC(=O)c2ccc(O)c(O)c2O)[C@@H](OC(=O)c2ccc(O)c(O)c2O)[C@@H](OC(=O)c2ccc(O)c(O)c2O)[C@@H]1OC(=O)c1ccc(O)c(O)c1O)c1ccc(O)c(O)c1O` [compound 31, α,α-D-Trehalose octakis(2,3,4-trihydroxybenzoate)], at PA-CMG2 interaction [3], the “inhibitory effect” value is listed as “did not inhibit CMG2-PA interaction”.

As for `CCCOC(=O)c1cc(O)c(O)c(O)c1` [propyl gallate], the inhibitory activity result on PA-CMG2 interaction [1] (concentrations up to 300 μM) is “do not showed any inhibitory activity”.
